Converted amounts (≈) assume the structure as drawn. The source made the active and inactive calls. The calls are words filed in the database; no cut-off is given here.

This passage reports MIC and MIC80 results from ChEMBL document CHEMBL1126110, “Antirhinoviral activity of heterocyclic analogs of Win 54954” (1992).

Experiment [1] concerns rhinovirus B14. The experiment in a line: Minimum inhibitory concentration in vitro against HRV-14 in a plaque reduction assay. To be noted: Rhinovirus B. The class given is functional, human rhinovirus type 14. The gist of the method: (§1)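 Plaque reduction assay in HeLa-Ohio cells. MIC is the concentration (μM) that cut plaque number by 50%.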
Background: Plaques are areas of infected cells; plaque reduction assays count them against a control.

For experiment [2], the system named is Human rhinovirus sp. The experiment in a line: (§2) In vitro inhibition of 80% of the serotypes. The class given is functional. Put shortly: (§3)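 Fifteen rhinovirus serotypes (HRV-14 plus 14 more) were each run in a plaque reduction assay in HeLa-Ohio cells. The MIC for each serotype was the μM concentration giving 50% plaque reduction. MIC80 is the concentration that inhibited 80% of the serotypes tested.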

Experiment [3] deals with rhinovirus B14. The experiment in a line: Minimum inhibitory concentration in vitro against HRV-14 in a plaque reduction assay; NA=Not active. To be noted: human rhinovirus type 14. The class given is functional, organism-based. Put shortly:
as §1

Experiment [4] deals with Human rhinovirus 1A. The experiment in a line: Minimum inhibitory concentration against human rhinovirus serotype 1A. Format: functional. Put shortly: as §1
Experiment [5] has as its system rhinovirus A1B. The experiment in a line: Minimum inhibitory concentration against human rhinovirus serotype 1B. Format: functional. The settings on record: Rhinovirus A. Put shortly: as §1
The test system of experiment [6] is rhinovirus A2. The experiment in a line: (§4) Minimum inhibitory concentration against human rhinovirus serotype 2. The class given is functional. The settings on record: Rhinovirus A. The gist of the method:
as §1

Experiment [7] deals with rhinovirus A21. The experiment in a line: Minimum inhibitory concentration against human rhinovirus serotype 21. To be noted: Rhinovirus A. Format: functional. The gist of the method:
as §1

For experiment [8], the system named is rhinovirus A22. The experiment in a line: Minimum inhibitory concentration against human rhinovirus serotype 22. Format: functional. The settings on record: Rhinovirus A. Put shortly: as §1
Experiment [9] relates to rhinovirus A25. The experiment in a line: Minimum inhibitory concentration against human rhinovirus serotype 25. Format: functional. The settings on record: Rhinovirus A. The gist of the method: as §1
Experiment [10] has as its system rhinovirus A30. The experiment in a line: Minimum inhibitory concentration against human rhinovirus serotype 30. The class given is functional. The settings on record: Rhinovirus A. The gist of the method: as §1
Experiment [11] relates to rhinovirus A41. The experiment in a line: Minimum inhibitory concentration against human rhinovirus serotype 41. The class given is functional. The settings on record: Rhinovirus A. Put shortly:
as §1

Experiment [12] has as its system rhinovirus B6. The experiment in a line: Minimum inhibitory concentration against human rhinovirus serotype 6. Format: functional. To be noted: Rhinovirus B. Put shortly: as §1
Experiment [13] concerns rhinovirus A67. The experiment in a line: Minimum inhibitory concentration against human rhinovirus serotype 67. The class given is functional. To be noted: Rhinovirus A. The gist of the method: as §1
Experiment [14] has as its system rhinovirus B86. The experiment in a line: Minimum inhibitory concentration against human rhinovirus serotype 86. Format: functional. To be noted: Rhinovirus B. The gist of the method: as §1
Experiment [15] deals with rhinovirus A89. The experiment in a line: Minimum inhibitory concentration against human rhinovirus serotype 89. The class given is functional. The settings on record: Rhinovirus A. Put shortly:
as §1

The subject of experiment [16] is rhinovirus B14. The experiment in a line: Minimum inhibitory concentration against human rhinovirus serotype 14. Format: functional. To be noted: Rhinovirus B. The gist of the method:
as §1

In experiment [17] the test system is rhinovirus A15. The experiment in a line: Minimum inhibitory concentration against human rhinovirus serotype 15. The class given is functional. The settings on record: Rhinovirus A. The gist of the method:
as §1

Experiment [18] relates to rhinovirus A50. The experiment in a line: Minimum inhibitory concentration against human rhinovirus serotype 50. The class given is functional. The settings on record: Rhinovirus A. The gist of the method: as §1
In experiment [19] the test system is Human rhinovirus sp. The description is as §2. The class given is functional. The gist of the method: as §3
This is another data set of the same source.

Experiment [20] relates to rhinovirus A2. The description is as §4. Format: functional. To be noted: Rhinovirus A. Put shortly: as §1
This is another data set of the same source.

In experiment [1], `Cc1cc(CCCCCOc2c(Cl)cc(-c3ncco3)cc2Cl)on1` showed an MIC of 1.83 µM (≈ 0.698 µg/mL). Also, the MIC80 in experiment [2] stood at 1.71 µM (≈ 0.652 µg/mL).
As to `Cc1cc(CCCCCOc2c(Cl)cc(-c3ccncc3)cc2Cl)on1`, the MIC in experiment [1] stood at 0.97 µM (≈ 0.38 µg/mL).
The compound `Cc1cc(CCCCCOc2c(Cl)cc(-c3cccnc3)cc2Cl)on1` came in with an MIC in [1] of 6.6 µM (≈ 2.58 µg/mL).
In [1], `Cc1cc(CCCCCOc2c(Cl)cc(-c3ccco3)cc2Cl)on1` showed an MIC of 0.71 µM (≈ 0.27 µg/mL). Further, the MIC80 in experiment [2] worked out at 1.05 µM (≈ 0.399 µg/mL).
The like results for `Cc1cc(CCCCCOc2c(Cl)cc(-c3ccc(C)o3)cc2Cl)on1` were, in that order, 2.64 µM (≈ 1.04 µg/mL) and 1.27 µM (≈ 0.501 µg/mL).
The like results for `Cc1cc(CCCCCOc2c(Cl)cc(-c3nc(C)c(C)o3)cc2Cl)on1` were, in that order, 2.79 µM (≈ 1.14 µg/mL) and 1.3 µM (≈ 0.532 µg/mL).
The like results for `Cc1cc(CCCCCOc2c(Cl)cc(-c3nc(C)c(C)s3)cc2Cl)on1` were, in that order, 2.59 µM (≈ 1.1 µg/mL) and 2.14 µM (≈ 0.91 µg/mL).
For `Cc1cc(CCCCCOc2c(Cl)cc(-c3cccn3C)cc2Cl)on1`, the MIC entry in experiment [3] was “inactive”.
For `Cc1cc(CCCCCOc2c(Cl)cc(C3=NCCC3)cc2Cl)on1`, the MIC result in [3] was “inactive”.
Turning to `Cc1cc(CCCCCOc2c(Cl)cc(-c3ccsc3)cc2Cl)on1`, the MIC result in [3] is “inactive”. The compound also registered an MIC80 in [2] of 2.88 µM (≈ 1.14 µg/mL).
For the compound `Cc1cc(CCCCCOc2c(Cl)cc(-c3ccccn3)cc2Cl)on1`, in [1], the MIC came to 6.64 µM (≈ 2.6 µg/mL). Further, in experiment [2], the MIC80 came to 1.38 µM (≈ 0.54 µg/mL).
Regarding `Cc1cc(CCCCCOc2c(Cl)cc(C3=NCCO3)cc2Cl)on1` [WIN-54954], the MIC came to 1.2 µM (≈ 0.46 µg/mL) in experiment [1]; 2.51 µM (≈ 0.962 µg/mL) in experiment [4]; 0.17 µM (≈ 0.0652 µg/mL) in [5]; 0.023 µM (≈ 0.00882 µg/mL) in [6]; 0.02 µM (≈ 0.00767 µg/mL) in experiment [7]; 0.02 µM (≈ 0.00767 µg/mL) in [8]. In addition, the MIC stood at 0.29 µM (≈ 0.111 µg/mL) in [9]; 0.09 µM (≈ 0.0345 µg/mL) in experiment [10]; 0.89 µM (≈ 0.341 µg/mL) in experiment [11]; 0.23 µM (≈ 0.0882 µg/mL) in experiment [12]; 0.18 µM (≈ 0.069 µg/mL) in [13]; 0.21 µM (≈ 0.0805 µg/mL) in [14]. Further, the MIC in [15] turned out to be 0.02 µM (≈ 0.00767 µg/mL); in experiment [16] it was 1.2 µM (≈ 0.46 µg/mL); in experiment [17], 0.41 µM (≈ 0.157 µg/mL); in experiment [18], 0.06 µM (≈ 0.023 µg/mL). In experiment [2], this compound gave an MIC80 of 0.33 µM (≈ 0.126 µg/mL).
Take `Cc1cc(CCCCCOc2c(Cl)cc(-c3ccc(Cl)s3)cc2Cl)on1`: the MIC in experiment [1] worked out at 5.3 µM (≈ 2.28 µg/mL). In [2], this compound returned an MIC80 of 3.13 µM (≈ 1.35 µg/mL).
The like results for `Cc1cc(CCCCCOc2c(Cl)cc(-c3ccc(C)s3)cc2Cl)on1` were, in that order, 5.2 µM (≈ 2.13 µg/mL) and 1.71 µM (≈ 0.702 µg/mL).
With `Cc1cc(CCCCCOc2c(Cl)cc(-c3ccoc3)cc2Cl)on1`, the MIC entry in experiment [3] is “inactive”. The compound also returned an MIC80 in experiment [2] of 2.9 µM (≈ 1.1 µg/mL).
`Cc1cc(CCCCCOc2c(Cl)cc(-c3nnnn3C)cc2Cl)on1` yielded an MIC in experiment [1] of 2.04 µM (≈ 0.808 µg/mL). The MIC80 in experiment [2] and in [19] was 7.02 µM (≈ 2.78 µg/mL) throughout.
In turn, `Cc1cc(CCCCCOc2c(Cl)cc(-c3cccc(C)n3)cc2Cl)on1` showed an MIC in [1] of 5.88 µM (≈ 2.38 µg/mL). Further, the MIC80 in [2] was 1.93 µM (≈ 0.782 µg/mL).
Compound `Cc1cc(CCCCCOc2c(Cl)cc(-c3cnco3)cc2Cl)on1` yielded an MIC in experiment [1] of 12.8 µM (≈ 4.86 µg/mL). Moreover, the MIC80 in experiment [2] is 2.24 µM (≈ 0.854 µg/mL).
Consider `Cc1cc(CCCCCOc2c(Cl)cc(-c3nnn(C)n3)cc2Cl)on1`, for which the MIC in experiment [1] is 0.38 µM (≈ 0.151 µg/mL); in experiment [4] it was 0.38 µM (≈ 0.151 µg/mL); in experiment [5], 0.05 µM (≈ 0.0198 µg/mL); in [6] it was 0.025 µM (≈ 0.00991 µg/mL); in experiment [7], 0.02 µM (≈ 0.00793 µg/mL); in experiment [8] it was 0.008 µM (≈ 0.00317 µg/mL). For the same compound, the MIC is 0.08 µM (≈ 0.0317 µg/mL) in experiment [9]; 0.23 µM (≈ 0.0911 µg/mL) in [10]; 0.63 µM (≈ 0.25 µg/mL) in experiment [11]; 0.23 µM (≈ 0.0911 µg/mL) in experiment [12]; 0.18 µM (≈ 0.0713 µg/mL) in [13]; 0.24 µM (≈ 0.0951 µg/mL) in experiment [14]. For the same compound, the MIC in experiment [15] turned out to be 0.01 µM (≈ 0.00396 µg/mL); in experiment [20] it was 0.025 µM (≈ 0.00991 µg/mL); in experiment [16] it was 0.38 µM (≈ 0.151 µg/mL); in experiment [17], 0.25 µM (≈ 0.0991 µg/mL); in experiment [18] it was 0.06 µM (≈ 0.0238 µg/mL). This compound displayed an MIC80 in [2] of 0.25 µM (≈ 0.0991 µg/mL).
As for `Cc1cc(CCCCCOc2c(Cl)cc(-c3cccs3)cc2Cl)on1`, the MIC in [1] was 7.32 µM (≈ 2.9 µg/mL). In experiment [2], the MIC80 stood at 1.11 µM (≈ 0.44 µg/mL).
